High-throughput results as filed in PubChem.
An excerpt weighted towards active compounds, which were near 11% of everything screened.
Diaph inh CS: counter-screen for diaphorase-based assays: diaphorase inhibitors and chemical oxidizers | diaphorase resazurin-to-resorufin fluorescence, NADH, 16 min; bacterial (C. kluyveri) enzyme, not human | inhibition, % at 20 µM | actives 0.69% (n = 190,000) | AID 1217;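 active means primary screen inhibition at 20 µM above a set limit, cut at about 50% in these data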;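 further: plate controls were DMSO with full reaction for no effect and wells lacking NADH for full effect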
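System: Diaphorase enzyme from Clostridium kluyveri | Amount: Enzyme working solution with 0.14 U/mL diaphorase | Benchmarks: No-NADH positive control and DMSO neutral control | Signal: Fluorescence of resorufin formed from resazurin, Ex 544/Em 590 nm | Schedule: 16-min room-temperature incubation before reading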
Lmaj promast: Leishmania major promastigote growth inhibition; actives 9% (n = 200,000); Leishmania major promastigotes, resazurin fluorescence viability; inhibition, % at 10 µM;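 further: promastigotes grown with compound for 44 hours at 28 °C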
G6PDH CS: counter-screen for G6PDH assay hits: L. mesenteroides G6PDH inhibition. actives 0.12% (n = 200,000). AID 1020. inhibition, % at 5 µM. Purified L. mesenteroides G6PDH, diaphorase/resazurin coupled fluorescence, 45 min
Diaph act CS: counter-screen for diaphorase-based assays: diaphorase activators and chemical reducers; Diaphorase/resazurin coupled assay, resorufin fluorescence, 16 min; hits give high values; 1 = vehicle wells, 0 = NADH-free wells; actives 0.005% (n = 190,000); activation factor at 20 µM; AID 1229;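 active means diaphorase activity raised at least twofold by the compound at 20 µM; inactive means activation factor below 2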
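Assay system: Purified diaphorase enzyme from Clostridium kluyveri | Amount: Enzyme 0.07 U/mL final | Dosing: Compound 20 µM once, DMSO 1% | Timing: 16 min reaction at room temperature | Detection: Fluorescence, excitation 544 nm and emission 590 nm | Evaluation: Higher resorufin formation from activation or reduction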
WT yeast gro inh: growth inhibition of WT yeast, mitochondrial fusion screen; mitochondrial fusion phenotypic screen, WT strain; inhibition, % at 10 µM; actives 2.1% (n = 190,000); in the data active means inhibition above about 58%; tested in S. cerevisiae
Numbers without * were called inactive. Unless noted, no stated cut-off is given here; in the data, active means inhibition above about 50%; inactive means the rest.

CC(C)(C)C(=O)Nc1cc(S(=O)(=O)Nc2ccc(Cl)cc2)ccc1Cl was read as Diaph inh CS 13, Lmaj promast 76*, G6PDH CS 10, Diaph act CS 0.9 and WT yeast gro inh 45.
For O=C(CCCCCCCC(=O)c1ccccc1)c1ccccc1 the results were Diaph inh CS 20, Lmaj promast -7, G6PDH CS 12, Diaph act CS 0.8 and WT yeast gro inh -8.
Cc1ccc2nc(C)cc(NCCO)c2c1 was read as Diaph inh CS -11, Lmaj promast 33, G6PDH CS -7, Diaph act CS 1.1 and WT yeast gro inh 3.
CC(C)C(NC(=O)C(Cc1ccccc1)NC(=O)OCc1ccccc1)C(=O)O (configuration not stated) was read as Diaph inh CS 22, Lmaj promast 29, G6PDH CS 11, Diaph act CS 0.8 and WT yeast gro inh 4.
Screening COc1ccc2[nH]c3c(NCCC4=CCCCC4)ncnc3c2c1 returned Diaph inh CS 17, Lmaj promast 100*, G6PDH CS 5, Diaph act CS 0.8 and WT yeast gro inh 84*.
For CN(C)c1ccc(/C=c2/sc3n(c2=O)NC2(c4ccccc4)N(C)C(=O)N(C)C2(c2ccccc2)N=3)cc1 (configuration not stated) the results were Diaph inh CS 13, Lmaj promast 31, G6PDH CS 7, Diaph act CS 0.9 and WT yeast gro inh -8.
`O=C(Cc1ccccc1)Nc1ccc(N2CCN(Cc3ccccc3F)CC2)cc1` gave Diaph inh CS -6, Lmaj promast -3, G6PDH CS 12, Diaph act CS 1.1 and WT yeast gro inh 2.
For O=C(COc1ncnc2c(Cl)cc(Cl)cc12)NCCC1=CCCCC1 the results were Diaph inh CS 3, Lmaj promast 100*, G6PDH CS 2, Diaph act CS 1 and WT yeast gro inh -1.
`CCn1ccnc1CN(C)Cc1cn(-c2ccc(C)cc2)nc1-c1ccc(F)cc1` gave Diaph inh CS 8, Lmaj promast 100*, G6PDH CS 8, Diaph act CS 0.9 and WT yeast gro inh 67.
CCN/N=C(\Cc1nc2ccccc2[nH]1)c1ccccc1 was read as Diaph inh CS 11, Lmaj promast 75*, G6PDH CS -6, Diaph act CS 0.9 and WT yeast gro inh -9.
`CCc1nc(C)cn1S(=O)(=O)c1cc(Br)c(C)cc1OC` gave Diaph inh CS 14, Lmaj promast 99*, G6PDH CS -7, Diaph act CS 0.9 and WT yeast gro inh 12.
For O=C(CCc1ccc(Oc2cc([N+](=O)[O-])cc([N+](=O)[O-])c2)cc1)N1CCCCCC1 the results were Diaph inh CS 3, Lmaj promast 98*, G6PDH CS -26, Diaph act CS 1 and WT yeast gro inh 66*.
CC1=C(C)CC(C(=O)Nc2ccc(C(N)=O)cc2)C(C(=O)O)C1 (configuration not stated) was read as Diaph inh CS 6, Lmaj promast -1, G6PDH CS -1, Diaph act CS 0.9 and WT yeast gro inh -6.
O=C(O)CCCn1cc(NC(=O)c2ccc(Br)o2)cn1 was read as Diaph inh CS 0, Lmaj promast -3, G6PDH CS 3, Diaph act CS 1 and WT yeast gro inh 6.
Screening C/C(Cn1cnc([N+](=O)[O-])n1)=N/NC(=O)COc1c(Cl)cc(Cl)cc1Cl returned Diaph inh CS 12, Lmaj promast 23, G6PDH CS 7, Diaph act CS 0.9 and WT yeast gro inh -6.
C/C(=N/Nc1cc(-c2ccccc2)nc(-c2ccccc2)n1)c1ccc(O)cc1 was read as Diaph inh CS 20, Lmaj promast 89*, G6PDH CS 2, Diaph act CS 0.8 and WT yeast gro inh 98*.
For COc1ccc2nc(NC(=O)CNS(=O)(=O)c3cccs3)sc2c1 the results were Diaph inh CS 11, Lmaj promast 89*, G6PDH CS -1, Diaph act CS 0.9 and WT yeast gro inh 16.
For O=C(CN1CCN(c2ccc(O)cc2)CC1)Nc1cc(S(=O)(=O)N2CCCCC2)ccc1Cl the results were Diaph inh CS 25, Lmaj promast 99*, G6PDH CS -2, Diaph act CS 0.8 and WT yeast gro inh 1.
For O=C(N/N=C/c1coc2ccccc2c1=O)c1cn(-c2ccccc2)nc1-c1ccc(F)cc1 the results were Diaph inh CS 4, Lmaj promast -3, G6PDH CS -17, Diaph act CS 1 and WT yeast gro inh 2.
For CC(C)(C)NS(=O)(=O)c1cc(C(=O)Nc2sccc2C#N)ccc1Cl the results were Diaph inh CS 18, Lmaj promast 54*, G6PDH CS 5, Diaph act CS 0.8 and WT yeast gro inh 5.
